≈ marks a conversion by molar mass, not a printed value. Calls of active or inactive are those of the source. The calls are words filed in the database; no cut-off is given here.
Experiments:
Plasmodium berghei [1] = test: Antimalarial activity against Plasmodium berghei str. ANKA infected in Swiss albino mouse assessed as survival at 0.048 mmol/kg/day, po qd for 3 days by microscopic analysis relative to control; type: functional
Procedure, shortened: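 P. berghei ANKA infected mice, 4-day suppressive test. Day 0: 0.2 ml of 2 x 10^7 parasitized erythrocytes given i.v. (donor blood, 20-30% parasitemia, diluted in saline). Oral dosing at 0.048 mmol/kg/day from 2 h post-infection, then days 1-3 at 24 h intervals. Vehicle 7% Tween, 3% ethanol in water. Five mice/group. Survival time recorded per mouse; mean compared with vehicle group.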

Plasmodium berghei [2] = test: Antimalarial activity against Plasmodium berghei str. ANKA infected in Swiss albino mouse assessed as parasitemia at 0.048 mmol/kg/day, po qd […] by microscopic analysis relative to control; type: functional
Procedure, shortened: (§1)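 Four-day suppressive test. Mice were infected iv on day 0 with 0.2 ml of 2 × 10^7 P. berghei ANKA-parasitized erythrocytes from a donor mouse, diluted in saline. From 2 h post-infection they were dosed orally at 0.048 mmol/kg/day for days 0–3, five mice per group. The vehicle was 7% Tween and 3% ethanol in water. On day 4, Giemsa smears were scored over 5 fields of about 100 RBC each. Suppression was calculated relative to the vehicle group, taken as 100%.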

Plasmodium berghei [3] = test: Antimalarial activity against Plasmodium berghei str. ANKA infected in Swiss albino mouse assessed as supression of parasitemia at 0.048 mmol/kg/day, po qd for 3 days by microscopic analysis relative to control; type: functional; procedure, shortened: as §1
Leishmania aethiopica [4] = test: Antileishmanial activity against amastigote stage of Leishmania aethiopica after 72 hrs by resazurin staining-based fluorescence assay; type: functional, organism-based
Procedure, shortened: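 Axenic L. aethiopica amastigotes (50 µl of 2 × 10^7 cells/ml) exposed to serial dilutions at final 0.04–10 µg/ml for 72 h at 31 °C, humidified, 5% CO₂. Resazurin was added at 68 h and fluorescence read at 72 h (ex 530/em 590 nm). EC50 from sigmoidal dose–response fits, mean ± SD of triplicate experiments run in duplicate. Controls were medium alone and 1% DMSO.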

Leishmania aethiopica [5] = test: Antileishmanial activity against promastigote stage of Leishmania aethiopica after 24 hrs by alamar blue staining-based […]; type: functional, organism-based
Procedure, shortened: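 L. aethiopica promastigotes, 3 × 10^6 per well, given compounds from DMSO stocks in three-fold dilutions at 10 to 0.04 µg/ml (final DMSO ≤0.1%), in duplicate, at room temperature (21 ± 1 °C). Alamar blue (resazurin) was added after 24 h and absorbance read 48 h later at 540 and 630 nm. Negative control was parasites, medium and DMSO.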

| SMILES | Survival (Plasmodium berghei [1]) [days] | Activity (Plasmodium berghei [2]) [%] | Activity (Plasmodium berghei [3]) [%] | IC50 (Leishmania aethiopica [4]) [µg/mL] | IC50 (Leishmania aethiopica [5]) [µg/mL] | Activity (Plasmodium berghei [1]) |
| --- | --- | --- | --- | --- | --- | --- |
| Cc1ccc(-c2nn(-c3ccc(Br)cc3)cc2C=O)cc1 | 8.4 | 30 | 65.11 | 1.82 (≈ 5.33 µM) | 3.11 (≈ 9.12 µM) | – |
| Cc1ccc(-c2nn(-c3ccc(Br)cc3)cc2C2CC(c3ccccc3)=NN2c2ccccc2)cc1 (stereo not given) | 10.64 | 22 | 74.42 | 1.24 (≈ 2.32 µM) | 2.91 (≈ 5.46 µM) | – |
| O=[N+]([O-])c1ccc(-c2nn(-c3ccc(Br)cc3)cc2C2CC(c3ccccc3)=NN2c2ccccc2)cc1 (stereo not given) | 9.84 | 32 | 62.79 | 2.01 (≈ 3.56 µM) | 3.85 (≈ 6.82 µM) | – |
| Cc1ccc(-c2nn(-c3ccc(Br)cc3)cc2/C=C/C(=O)c2ccccc2)cc1 | 11.8 | 22 | 74.42 | 1.01 (≈ 2.28 µM) | 1.03 (≈ 2.32 µM) | – |
| Cc1ccc(-c2nn(-c3ccc(C)cc3)cc2/C=N/NC(=S)Nc2ccccc2)cc1 | 9.23 | 34 | 60.47 | 2.26 (≈ 5.31 µM) | 3.01 (≈ 7.08 µM) | – |
| CC(=O)N1N=C(c2ccccc2)CC1c1cn(-c2ccc(C)cc2)nc1-c1ccc(C)cc1 (stereo not given) | 10.08 | 18 | 79.07 | 2.31 (≈ 5.32 µM) | 3.05 (≈ 7.01 µM) | – |
| CCC(=O)N1N=C(c2ccccc2)CC1c1cn(-c2ccc(C)cc2)nc1-c1ccc(C)cc1 (stereo not given) | 8.84 | 38 | 55.81 | 1.02 (≈ 2.27 µM) | 1.6 (≈ 3.57 µM) | – |
| CC(=O)N(C1=NN(C(C)=O)C(c2cn(-c3ccc(Br)cc3)nc2-c2ccc(C)cc2)S1)c1ccccc1 (stereo not given) | 12.68 | 12 | 86.05 | 0.74 (≈ 1.29 µM) | 0.468 (≈ 0.815 µM) | – |
| CCC(=O)N1N=C(c2ccccc2)CC1c1cn(-c2ccc(Br)cc2)nc1-c1ccc(C)cc1 (stereo not given) | 6.86 | 42 | 51.16 | 1.79 (≈ 3.49 µM) | 2.04 (≈ 3.98 µM) | – |
| Cc1ccc(-c2nn(-c3ccc(C)cc3)cc2C2CC(c3ccccc3)=NN2c2ccccc2)cc1 (stereo not given) | 10.82 | 26 | 69.77 | 1.78 (≈ 3.8 µM) | 3.09 (≈ 6.59 µM) | – |
| Cc1ccc(-c2nn(-c3ccc(Br)cc3)cc2/C=N/NC(=S)Nc2ccccc2)cc1 | 8.84 | 30 | 65.12 | 2.41 (≈ 4.91 µM) | 3.62 (≈ 7.39 µM) | – |
| Cc1ccc(-c2nn(-c3ccc(C)cc3)cc2C=O)cc1 | 8.62 | 33 | 61.62 | 1.97 (≈ 7.13 µM) | 4.06 (≈ 14.7 µM) | – |
| CCN(CC)CCCC(C)Nc1ccnc2cc(Cl)ccc12.O=P(O)(O)O.O=P(O)(O)O (stereo not given) [CHLOROQUINE PHOSPHATE] | – | 0 | 100 | – | – | Active |
| Cc1ccc(-n2cc(/C=N/N=c3/scc(-c4ccc(Br)cc4)n3-c3ccccc3)c(-c3ccc([N+](=O)[O-])cc3)n2)cc1 | 12.12 | 22 | 74.42 | 1.78 (≈ 2.8 µM) | 3.11 (≈ 4.9 µM) | – |
| CCCCCCCCCCCCCCCCOP(=O)([O-])OCC[N+](C)(C)C [MILTEFOSINE] | – | – | – | 0.3 (≈ 0.736 µM) | 3.19 (≈ 7.83 µM) | – |
| Cc1ccc(-c2nn(-c3ccc(C)cc3)cc2/C=C/C(=O)c2ccccc2)cc1 | 11.6 | 26 | 69.77 | 2.88 (≈ 7.61 µM) | 4 (≈ 10.6 µM) | – |
| Cc1ccc(-c2nn(-c3ccc(Br)cc3)cc2C2CC(c3ccccc3)=NN2)cc1 (stereo not given) | 7.88 | 28 | 67.44 | 1.88 (≈ 4.11 µM) | 2.01 (≈ 4.4 µM) | – |
| CC(=O)N(C1=NN(C(C)=O)C(c2cn(-c3ccc(C)cc3)nc2-c2ccc([N+](=O)[O-])cc2)S1)c1ccccc1 (stereo not given) | 10.4 | 18 | 79.07 | 1.21 (≈ 2.24 µM) | 0.846 (≈ 1.57 µM) | – |
| O=[N+]([O-])c1ccc(-c2nn(-c3ccc(Br)cc3)cc2/C=N/N=c2/scc(-c3ccc(Br)cc3)n2-c2ccccc2)cc1 | 12.26 | 28 | 67.44 | 1.07 (≈ 1.53 µM) | 2.9 (≈ 4.14 µM) | – |
| O=Cc1cn(-c2ccc(Br)cc2)nc1-c1ccc([N+](=O)[O-])cc1 | 8.71 | 35 | 59.3 | 2.03 (≈ 5.45 µM) | 4.84 (≈ 13 µM) | – |
| CC(=O)N1N=C(c2ccccc2)CC1c1cn(-c2ccc(Br)cc2)nc1-c1ccc([N+](=O)[O-])cc1 (stereo not given) | 6.62 | 26 | 69.77 | 0.89 (≈ 1.68 µM) | 1.09 (≈ 2.05 µM) | – |
| Cc1ccc(-c2nn(-c3ccc(Br)cc3)cc2/C=N/N=c2/scc(-c3ccc(Br)cc3)n2-c2ccccc2)cc1 | 11.22 | 14 | 83.72 | 2.21 (≈ 3.3 µM) | 4.06 (≈ 6.07 µM) | – |
| Cc1ccc(-c2nn(-c3ccc(C)cc3)cc2/C=N/N=C2/SCC(=O)N2c2ccccc2)cc1 | 10.64 | 10 | 88.37 | 0.58 (≈ 1.25 µM) | 0.882 (≈ 1.89 µM) | – |
| Cc1ccc(-c2nn(-c3ccc(C)cc3)cc2C2CC(c3ccccc3)=NN2)cc1 (stereo not given) | 7.62 | 30 | 65.12 | 2.37 (≈ 6.04 µM) | 2.84 (≈ 7.25 µM) | – |
| Cc1ccc(-n2cc(C=O)c(-c3ccc([N+](=O)[O-])cc3)n2)cc1 | 7.28 | 32 | 62.79 | 1.56 (≈ 5.08 µM) | 3.64 (≈ 11.9 µM) | – |
| CCC(=O)N1N=C(c2ccccc2)CC1c1cn(-c2ccc(Br)cc2)nc1-c1ccc([N+](=O)[O-])cc1 (stereo not given) | 6.82 | 34 | 60.47 | 1.83 (≈ 3.36 µM) | 2.12 (≈ 3.9 µM) | – |
| CC(=O)N(C1=NN(C(C)=O)C(c2cn(-c3ccc(C)cc3)nc2-c2ccc(C)cc2)S1)c1ccccc1 (stereo not given) | 12.22 | 14 | 83.72 | 0.82 (≈ 1.61 µM) | 0.862 (≈ 1.69 µM) | – |

— ChEMBL document CHEMBL3414483, “New heterocyclic hybrids of pyrazole and its bioisosteres: design, synthesis and biological evaluation as dual acting antimalarial-antileishmanial agents” (Eur J Med Chem, 2015)
